# According to ChEMBL document CHEMBL4028872, “Structure-Activity Relationship, Pharmacological Characterization, and Molecular Modeling of Noncompetitive Inhibitors of the Betaine/γ-Aminobutyric Acid Transporter 1 (BGT1)” (J Med Chem, 2017):
# Active and inactive are the calls of the source. No cut-off for these calls is given here.
# Columns and labels:
# Homo sapiens = organism: Homo sapiens; assay: Binding affinity to sigma receptor (unknown origin)
# [1] = target: Sodium- and chloride-dependent GABA transporter 3 (Homo sapiens, UniProt P48066, S468Y); assay: Inhibition of human GAT3 S468Y mutant expresses in tsA201 cells assessed as reduction in [3H]GABA uptake after 3 mins by scintillation counting method; assay type: cell-based
# In short: (§1)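 Site-directed mutant transporters transiently transfected (PolyFect) into tsA201 cells, plated and used about 24 h later. Cells were washed with HBSS containing 20 mM HEPES, 1 mM CaCl2 and 1 mM MgCl2, pH 7.4. Uptake of 30 nM [3H]GABA was run with varied inhibitor concentrations for 3 min at 37 °C, then three ice-cold washes and scintillation counting. IC50 was taken from variable-slope sigmoidal fits. Triplicates, at least three independent experiments.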
# [2] = target: D(4) dopamine receptor (Homo sapiens) (UniProt P21917); assay: Displacement of [3H]N-methylspiperone from human Dopamine receptor D4 receptor at 10 uM after 90 mins by scintillation counting method
# [3] = target: Sodium- and chloride-dependent GABA transporter 1 (Mus musculus, UniProt P31648); assay: Inhibition of mouse GAT1 expressed in HEK293 cells assessed as reduction in [3H]GABA uptake after 3 mins by scintillation counting method; assay type: cell-based
# In short: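 HEK293 lines stably expressing a single mouse GAT subtype, kept under blasticidin-S (5 µg/mL) selection. Cells were assayed about 24 h after plating with 30 nM [3H]GABA plus varying compound concentrations for 3 min at 37 °C in HBSS buffered with 20 mM HEPES (1 mM CaCl2, 1 mM MgCl2, pH 7.4). Cells were washed ice-cold and radioactivity counted. IC50 came from sigmoidal variable-slope fits.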
# [4] = target: T1, Sodium- and chloride-dependent betaine transporter (Homo sapiens, UniProt P48065); assay: Inhibition of human BGT1/human GAT3 chimera D expresses in tsA201 cells assessed as reduction in [3H]GABA uptake after 3 mins by scintillation counting method; assay type: cell-based
# In short: (§2)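 BGT1/GAT3 chimeric constructs transiently expressed in tsA201 cells. After about 24 h, cells were washed in HEPES-buffered HBSS (1 mM CaCl2, 1 mM MgCl2, pH 7.4). IC50 came from variable-slope sigmoidal regression. Triplicates, at least two independent experiments.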
# [5] = target: Alpha-2C adrenergic receptor (Homo sapiens) (UniProt P18825); assay: Displacement of [3H]rauwolscine from human alpha-2C adrenergic receptor expressed in MDCK cell membranes at 10 uM after 90 mins by scintillation counting method
# [6] = target: Sodium- and chloride-dependent betaine transporter (Homo sapiens, UniProt P48065, A321M); assay: Inhibition of human BGT1 A321M mutant expressed in tsA201 cells assessed as reduction in [3H]GABA uptake after 3 mins by scintillation counting method; assay type: cell-based
# In short: as §1, with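 “7.4.” for “7.4. Uptake of 30 nM [3H]GABA was run with varied inhibitor concentrations for 3 min at 37 °C, then three ice-cold washes and scintillation counting.”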
# [7] = target: Sodium- and chloride-dependent betaine transporter (Homo sapiens, UniProt P48065, Q346Y); assay: Inhibition of human BGT1 Q346Y mutant expressed in tsA201 cells assessed as reduction in [3H]GABA uptake after 3 mins by scintillation counting method; assay type: cell-based
# In short: as §1, with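 “7.4.” for “7.4. Uptake of 30 nM [3H]GABA was run with varied inhibitor concentrations for 3 min at 37 °C, then three ice-cold washes and scintillation counting.”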
# [8] = target: Sodium- and chloride-dependent betaine transporter (Homo sapiens, UniProt P48065, F324C); assay: Inhibition of human BGT1 F324C mutant expressed in tsA201 cells assessed as reduction in [3H]GABA uptake after 3 mins by scintillation counting method; assay type: cell-based
# In short: as §1, with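 “7.4.” for “7.4. Uptake of 30 nM [3H]GABA was run with varied inhibitor concentrations for 3 min at 37 °C, then three ice-cold washes and scintillation counting.”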
# [9] = target: Sodium- and chloride-dependent betaine transporter (Homo sapiens, UniProt P48065, H312N); assay: Inhibition of human BGT1 H312N mutant expressed in tsA201 cells assessed as reduction in [3H]GABA uptake after 3 mins by scintillation counting method; assay type: cell-based
# In short: as §1, with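 “7.4.” for “7.4. Uptake of 30 nM [3H]GABA was run with varied inhibitor concentrations for 3 min at 37 °C, then three ice-cold washes and scintillation counting.”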
# [10] = target: Sodium- and chloride-dependent betaine transporter (Homo sapiens, UniProt P48065, S381A); assay: Inhibition of human BGT1 S381A mutant expressed in tsA201 cells assessed as reduction in [3H]GABA uptake after 3 mins by scintillation counting method; assay type: cell-based
# In short: as §1, with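 “7.4.” for “7.4. Uptake of 30 nM [3H]GABA was run with varied inhibitor concentrations for 3 min at 37 °C, then three ice-cold washes and scintillation counting.”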
# [11] = target: Sodium- and chloride-dependent betaine transporter (Homo sapiens, UniProt P48065, S353A); assay: Inhibition of human BGT1 S353A mutant expressed in tsA201 cells assessed as reduction in [3H]GABA uptake after 3 mins by scintillation counting method; assay type: cell-based
# In short: as §1, with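 “7.4.” for “7.4. Uptake of 30 nM [3H]GABA was run with varied inhibitor concentrations for 3 min at 37 °C, then three ice-cold washes and scintillation counting.”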
# [12] = target: Sodium- and chloride-dependent betaine transporter (Homo sapiens, UniProt P48065, K317R); assay: Inhibition of human BGT1 K317R mutant expressed in tsA201 cells assessed as reduction in [3H]GABA uptake after 3 mins by scintillation counting method; assay type: cell-based
# In short: as §1, with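 “7.4.” for “7.4. Uptake of 30 nM [3H]GABA was run with varied inhibitor concentrations for 3 min at 37 °C, then three ice-cold washes and scintillation counting.”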
# [13] = target: Sodium- and chloride-dependent betaine transporter (Homo sapiens, UniProt P48065, V336A); assay: Inhibition of human BGT1 V336A mutant expressed in tsA201 cells assessed as reduction in [3H]GABA uptake after 3 mins by scintillation counting method; assay type: cell-based
# In short: as §1, with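 “7.4.” for “7.4. Uptake of 30 nM [3H]GABA was run with varied inhibitor concentrations for 3 min at 37 °C, then three ice-cold washes and scintillation counting.”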
# [14] = target: Sodium- and chloride-dependent betaine transporter (Homo sapiens, UniProt P48065, S345A); assay: Inhibition of human BGT1 S345A mutant expressed in tsA201 cells assessed as reduction in [3H]GABA uptake after 3 mins by scintillation counting method; assay type: cell-based
# In short: as §1, with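 “7.4.” for “7.4. Uptake of 30 nM [3H]GABA was run with varied inhibitor concentrations for 3 min at 37 °C, then three ice-cold washes and scintillation counting.”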
# [15] = target: Sodium- and chloride-dependent betaine transporter (Homo sapiens, UniProt P48065, V337I); assay: Inhibition of human BGT1 V337I mutant expressed in tsA201 cells assessed as reduction in [3H]GABA uptake after 3 mins by scintillation counting method; assay type: cell-based
# In short: as §1, with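 “7.4.” for “7.4. Uptake of 30 nM [3H]GABA was run with varied inhibitor concentrations for 3 min at 37 °C, then three ice-cold washes and scintillation counting.”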
# [16] = target: Sodium- and chloride-dependent betaine transporter (Homo sapiens, UniProt P48065, Q378P); assay: Inhibition of human BGT1 Q378P mutant expressed in tsA201 cells assessed as reduction in [3H]GABA uptake after 3 mins by scintillation counting method; assay type: cell-based
# In short: as §1, with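 “7.4.” for “7.4. Uptake of 30 nM [3H]GABA was run with varied inhibitor concentrations for 3 min at 37 °C, then three ice-cold washes and scintillation counting.”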
# [17] = target: Sodium- and chloride-dependent betaine transporter (Homo sapiens, UniProt P48065, K310N); assay: Inhibition of human BGT1 K310N mutant expressed in tsA201 cells assessed as reduction in [3H]GABA uptake after 3 mins by scintillation counting method; assay type: cell-based
# In short: as §1, with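 “7.4.” for “7.4. Uptake of 30 nM [3H]GABA was run with varied inhibitor concentrations for 3 min at 37 °C, then three ice-cold washes and scintillation counting.”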
# [18] = target: T1, Sodium- and chloride-dependent betaine transporter; assay: Inhibition of human BGT1/human GAT3 chimera C expresses in tsA201 cells assessed as reduction in [3H]GABA uptake after 3 mins by scintillation counting method; assay type: cell-based; in short: as §2
# [19] = target: Sodium- and chloride-dependent betaine transporter (Homo sapiens, UniProt P48065, A328G); assay: Inhibition of human BGT1 A328G mutant expressed in tsA201 cells assessed as reduction in [3H]GABA uptake after 3 mins by scintillation counting method; assay type: cell-based
# In short: as §1, with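 “7.4.” for “7.4. Uptake of 30 nM [3H]GABA was run with varied inhibitor concentrations for 3 min at 37 °C, then three ice-cold washes and scintillation counting.”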
# [20] = target: 5-hydroxytryptamine receptor 1D (Homo sapiens) (UniProt P28221); assay: Displacement of [3H]GR125743 from human 5-HT1D receptor expressed in HEKT cell membranes at 10 uM after 90 mins by scintillation counting method
# [21] = target: Histamine H1 receptor (Homo sapiens) (UniProt P35367); assay: Displacement of [3H]pyrilamine from human histamine H1 receptor expressed in HEK cell membranes at 10 uM after 90 mins by scintillation counting method
# T1 sequence (P48065 whole entry, looked up): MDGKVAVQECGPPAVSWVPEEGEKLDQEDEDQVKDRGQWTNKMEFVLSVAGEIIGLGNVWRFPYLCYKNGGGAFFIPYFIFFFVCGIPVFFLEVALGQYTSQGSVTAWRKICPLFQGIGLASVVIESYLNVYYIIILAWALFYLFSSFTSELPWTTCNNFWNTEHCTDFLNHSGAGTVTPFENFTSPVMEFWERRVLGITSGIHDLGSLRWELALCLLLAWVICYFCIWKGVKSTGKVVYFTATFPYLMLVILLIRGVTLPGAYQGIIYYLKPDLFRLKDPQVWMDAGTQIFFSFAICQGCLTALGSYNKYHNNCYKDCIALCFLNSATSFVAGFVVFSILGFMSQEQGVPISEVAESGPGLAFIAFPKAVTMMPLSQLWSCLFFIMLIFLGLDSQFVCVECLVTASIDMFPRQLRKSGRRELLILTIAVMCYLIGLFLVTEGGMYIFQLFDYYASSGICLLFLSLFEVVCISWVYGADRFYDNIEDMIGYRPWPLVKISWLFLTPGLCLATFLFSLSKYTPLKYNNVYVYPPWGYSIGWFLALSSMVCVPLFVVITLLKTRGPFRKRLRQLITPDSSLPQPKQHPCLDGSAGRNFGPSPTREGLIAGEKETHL
# Chain of Sodium- and chloride-dependent GABA transporter 3 (P48066 whole entry S468Y): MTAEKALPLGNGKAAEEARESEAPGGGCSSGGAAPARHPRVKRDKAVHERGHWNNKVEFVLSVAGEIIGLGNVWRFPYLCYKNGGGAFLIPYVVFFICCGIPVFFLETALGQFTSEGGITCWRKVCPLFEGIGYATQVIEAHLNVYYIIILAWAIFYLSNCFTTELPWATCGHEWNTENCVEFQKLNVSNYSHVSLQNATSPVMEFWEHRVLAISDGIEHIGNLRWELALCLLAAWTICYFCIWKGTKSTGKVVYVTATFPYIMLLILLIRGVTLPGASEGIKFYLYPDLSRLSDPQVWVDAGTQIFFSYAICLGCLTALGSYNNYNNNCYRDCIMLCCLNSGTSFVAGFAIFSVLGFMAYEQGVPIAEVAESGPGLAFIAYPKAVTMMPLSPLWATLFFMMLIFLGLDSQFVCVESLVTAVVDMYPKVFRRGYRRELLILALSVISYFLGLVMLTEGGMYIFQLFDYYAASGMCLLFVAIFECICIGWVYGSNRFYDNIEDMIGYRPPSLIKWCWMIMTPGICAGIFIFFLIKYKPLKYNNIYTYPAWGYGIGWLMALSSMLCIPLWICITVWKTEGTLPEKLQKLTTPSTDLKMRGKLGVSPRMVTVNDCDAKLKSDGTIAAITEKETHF
# Chain of Sodium- and chloride-dependent betaine transporter (Homo sapiens, UniProt P48065, V336A) (P48065 whole entry V336A): as the sequence (P48065 whole entry, looked up) above, with V336A counted along it
# Chain of Sodium- and chloride-dependent betaine transporter (Homo sapiens, UniProt P48065, V337I) (P48065 whole entry V337I): as the sequence (P48065 whole entry, looked up) above, with V337I counted along it
# Chain of D(4) dopamine receptor (Homo sapiens) (P21917 whole entry): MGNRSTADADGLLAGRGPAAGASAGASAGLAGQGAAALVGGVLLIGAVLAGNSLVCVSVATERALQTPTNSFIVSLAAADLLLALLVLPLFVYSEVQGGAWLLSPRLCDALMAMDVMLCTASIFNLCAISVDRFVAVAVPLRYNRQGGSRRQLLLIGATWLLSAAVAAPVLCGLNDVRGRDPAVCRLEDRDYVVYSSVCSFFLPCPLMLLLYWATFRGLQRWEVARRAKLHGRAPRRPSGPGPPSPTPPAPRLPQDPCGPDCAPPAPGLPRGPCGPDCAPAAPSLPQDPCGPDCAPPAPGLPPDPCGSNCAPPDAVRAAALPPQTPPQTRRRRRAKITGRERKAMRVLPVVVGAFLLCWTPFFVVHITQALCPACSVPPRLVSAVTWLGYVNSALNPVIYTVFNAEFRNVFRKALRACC
# Chain of Alpha-2C adrenergic receptor (Homo sapiens) (P18825 whole entry): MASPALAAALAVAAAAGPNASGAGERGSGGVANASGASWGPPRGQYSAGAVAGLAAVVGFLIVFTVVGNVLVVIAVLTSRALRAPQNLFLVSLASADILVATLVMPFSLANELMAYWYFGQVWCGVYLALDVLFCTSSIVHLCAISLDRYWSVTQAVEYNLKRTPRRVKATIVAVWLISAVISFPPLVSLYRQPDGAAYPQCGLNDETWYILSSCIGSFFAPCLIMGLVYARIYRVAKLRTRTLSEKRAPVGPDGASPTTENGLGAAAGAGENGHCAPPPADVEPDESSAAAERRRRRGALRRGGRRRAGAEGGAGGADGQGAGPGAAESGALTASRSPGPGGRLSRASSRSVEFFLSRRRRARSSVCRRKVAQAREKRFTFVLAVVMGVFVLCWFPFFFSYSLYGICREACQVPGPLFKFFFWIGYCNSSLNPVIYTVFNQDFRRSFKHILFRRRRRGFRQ
# Chain of Sodium- and chloride-dependent betaine transporter (Homo sapiens, UniProt P48065, S345A) (P48065 whole entry S345A): as the sequence (P48065 whole entry, looked up) above, with S345A counted along it
# Chain of 5-hydroxytryptamine receptor 1D (Homo sapiens) (P28221 whole entry): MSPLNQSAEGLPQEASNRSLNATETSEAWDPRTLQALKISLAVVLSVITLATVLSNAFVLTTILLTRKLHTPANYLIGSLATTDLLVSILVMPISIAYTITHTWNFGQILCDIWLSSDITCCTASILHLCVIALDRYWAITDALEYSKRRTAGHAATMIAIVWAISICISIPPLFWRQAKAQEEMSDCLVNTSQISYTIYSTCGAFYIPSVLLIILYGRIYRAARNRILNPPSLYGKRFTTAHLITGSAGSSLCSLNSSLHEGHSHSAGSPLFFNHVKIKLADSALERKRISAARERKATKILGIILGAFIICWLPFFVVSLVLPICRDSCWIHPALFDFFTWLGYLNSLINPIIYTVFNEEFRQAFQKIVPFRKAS
compound,measurement,setting,value
O=C(NC1CCN(Cc2ccccc2)CC1)c1ccc(Cl)nc1Cl,Activity,Homo sapiens,Active
same,IC50,[1],> 1000 µM
same,inhibition,[2],inactive
same,IC50,[3],> 400 µM
O=C(NC1CCN(Cc2ccccc2)CC1)c1ccc(Cl)cc1Cl,IC50,[4],2 µM
same,pIC50,[4],5.79
same,inhibition,[5],Active
same,IC50,[1],> 300 µM
same,IC50,[6],5 µM
same,IC50,[7],14 µM
same,IC50,[8],6 µM
same,IC50,[9],8 µM
same,IC50,[10],13 µM
same,IC50,[11],17 µM
same,IC50,[12],13 µM
same,inhibition,[2],Active
same,IC50,[13]; read-out: IC50,2 µM
same,IC50,[13]; read-out: pIC50 (converted),1.66 µM
same,IC50,[14],21 µM
same,IC50,[15]; read-out: IC50,6 µM
same,IC50,[15]; read-out: pIC50 (converted),4.9 µM
same,IC50,[16],14 µM
same,IC50,[3],> 200 µM
same,IC50,[17],10 µM
same,IC50,[18],58 µM
same,pIC50,[18],4.6
same,IC50,[19],7 µM
same,inhibition,[20],Active
same,inhibition,[21],Active
